Source: ChEMBL document CHEMBL4004856, “Synthesis of new heterocyclic compounds based on pyrazolopyridine scaffold and evaluation of their neuroprotective potential in MPP+-induced neurodegeneration” (Eur J Med Chem, 2017)
The source made the active and inactive calls. No cut-off for these calls is given here.

Columns and labels:
[1] = test system: SH-SY5Y; test: Cytotoxicity against human SH-SY5Y cells assessed as reduction in cell viability up to 20 uM up to 24 hrs by MTT assay; type: cell-based
Summary of the method: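 SH-SY5Y cells in DMEM with 10% FBS and penicillin/streptomycin at 37°C, 5% CO2, seeded 2x10³ cells/well and left to adhere 24 h. Compounds (5, 10, 20 μM, in DMSO) were added for 3, 6 and 24 h. MTT was then added (0.5 mg/ml final) for 3 h, and formazan was dissolved in DMSO and read at 570/630 nm. Values are relative to vehicle control.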

[2] = test system: SH-SY5Y; test: Neuroprotective activity against MPP+-induced toxicity in human SH-SY5Y cells assessed as increase in cell viability at 5 uM preincubated for 1 hr followed by MPP+ addition measured up to 24 hrs by MTT assay relative to control; type: functional
Summary of the method: (§1)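 SH-SY5Y cells seeded 2x10³/well and left to adhere 24 h. Compounds (5–20 μM, DMSO) were added 1 h before 2 mM MPP⁺ for 24 h at 37°C, 5% CO2. Viability was read by MTT (0.5 mg/ml final, 3 h), DMSO solubilisation and absorbance at 570/630 nm, expressed as % of vehicle control. Mean ± SD, n = 5.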

[3] = test system: SH-SY5Y; test: Neuroprotective activity against MPP+-induced toxicity in human SH-SY5Y cells assessed as increase in cell viability at 10 to 20 uM preincubated for 1 hr followed by MPP+ addition measured up to 24 hrs by MTT assay relative to control; type: functional; summary of the method: as §1
[4] = test system: SH-SY5Y; test: Neuroprotective activity against MPP+-induced toxicity in human SH-SY5Y cells assessed as increase in cell viability preincubated for 1 hr followed by MPP+ addition measured up to 24 hrs by MTT assay; type: functional, cell-based; summary of the method: as §1
[5] = test system: SH-SY5Y; test: Neuroprotective activity against MPP+-induced toxicity in human SH-SY5Y cells assessed as increase in cell viability at 20 uM preincubated for 1 hr followed by MPP+ addition measured up to 24 hrs by MTT assay relative to control; type: functional; summary of the method: as §1
[6] = test system: SH-SY5Y; test: Neuroprotective activity against MPP+-induced toxicity in human SH-SY5Y cells assessed as increase in cell viability at 5 to 10 uM preincubated for 1 hr followed by MPP+ addition measured up to 24 hrs by MTT assay relative to control; type: functional; summary of the method: as §1
[7] = test system: SH-SY5Y; test: Neuroprotective activity against MPP+-induced toxicity in human SH-SY5Y cells assessed as ratio of Bcl2 to beta-actin protein expression level at 5 uM preincubated for 1 hr followed by MPP+ addition measured up to 12 hrs by Western blot method (reference value: 2.84 +/- 0.02); type: functional
Summary of the method: (§2)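 SH-SY5Y cells seeded 5x10⁵/well and left to adhere 24 h. Compounds (1 or 5 μM) were added 1 h before 2 mM MPP⁺ for 12 h. Lysates in RIPA-type buffer; 10 μg protein run on 10% SDS gels and blotted to PVDF. Blots were probed with rabbit anti-bax, Bcl-2, Bcl-xl or caspase-3 (cleaved p17/p19) antibodies and detected by chemiluminescence. Densitometry was normalised to β-actin. Mean ± SD, n = 3.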

[8] = test system: SH-SY5Y; test: Neuroprotective activity against MPP+-induced toxicity in human SH-SY5Y cells assessed as ratio of Bax to beta-actin protein expression level at 1 uM preincubated for 1 hr followed by MPP+ addition measured up to 12 hrs by Western blot method (reference value: 1.26); type: functional; summary of the method: as §2
[9] = test system: SH-SY5Y; test: Neuroprotective activity against MPP+-induced toxicity in human SH-SY5Y cells assessed as ratio of Bax to beta-actin protein expression level at 5 uM preincubated for 1 hr followed by MPP+ addition measured up to 12 hrs by Western blot method (reference value: 1.26); type: functional; summary of the method: as §2
[10] = test system: SH-SY5Y; test: Neuroprotective activity against MPP+-induced toxicity in human SH-SY5Y cells assessed as increase in Bcl-xl protein level at 1 uM preincubated for 1 hr followed by MPP+ addition measured up to 12 hrs by Western blot method; type: functional, cell-based; summary of the method: as §2
[11] = test system: SH-SY5Y; test: Neuroprotective activity against MPP+-induced toxicity in human SH-SY5Y cells assessed as increase in Bcl2 protein expression level preincubated for 1 hr followed by MPP+ addition measured up to 12 hrs by Western blot method
[12] = test system: SH-SY5Y; test: Neuroprotective activity against MPP+-induced toxicity in human SH-SY5Y cells assessed as decrease in caspase-3 activation at 1 uM preincubated for 1 hr followed by MPP+ addition measured up to 12 hrs by Western blot method; type: functional, cell-based; summary of the method: as §2
[13] = test system: SH-SY5Y; test: Neuroprotective activity against MPP+-induced toxicity in human SH-SY5Y cells assessed as decrease in Bax protein expression level preincubated for 1 hr followed by MPP+ addition measured up to 12 hrs by Western blot method; type: functional, cell-based; summary of the method: as §2
[14] = test system: SH-SY5Y; test: Neuroprotective activity against MPP+-induced toxicity in human SH-SY5Y cells assessed as increase in Bcl2 protein expression level at 1 uM preincubated for 1 hr followed by MPP+ addition measured up to 12 hrs by Western blot method
[15] = test system: SH-SY5Y; test: Neuroprotective activity against MPP+-induced toxicity in human SH-SY5Y cells assessed as decrease in caspase-3 activation at 5 uM preincubated for 1 hr followed by MPP+ addition measured up to 12 hrs by Western blot method; type: functional, cell-based; summary of the method: as §2
[16] = test system: SH-SY5Y; test: Neuroprotective activity against MPP+-induced toxicity in human SH-SY5Y cells assessed as increase in Bcl-xl protein level by measuring ratio of Bcl-xl to beta actin level at 5 uM preincubated for 1 hr followed by MPP+ addition measured up to 12 hrs by Western blot method (reference value: 0.27 +/- 0.001); type: functional; summary of the method: as §2

Row | SMILES | Activity [1] | Activity [2] | Activity [3] | Activity [4] | Activity [5] | Activity [6] | Ratio [7] | Ratio [8] | Ratio [9] | Activity [10] | Activity [11] | Activity [12] | Activity [13] | Activity [14] | Activity [15] | Ratio [16]
1 | Cc1cccc(-c2c(C)nc3c(c(C)nn3-c3ccccc3)c2C)c1 | Non-Toxic | 20 - 30% | 10 - 20% | Dose-dependent effect | – | – | – | – | – | – | – | – | – | – | – | –
2 | Cc1nc2c(c(C)nn2-c2ccccc2)c(C)c1-c1ccc(F)nc1 | Non-Toxic | – | – | Dose-dependent effect | 10 - 20% | 20 - 30% | – | – | – | – | – | – | – | – | – | –
3 | Cc1nc2c(c(C)nn2-c2ccccc2)c(C)c1-c1cccs1 | Non-Toxic | 20 - 30% | 10 - 20% | Dose-dependent effect | – | – | 4.33 | 0.76 | 0.49 - 1.03 | Active | Dose-dependent effect | Active | Dose-dependent effect | inactive | – | –
4 | Cc1nc2c(c(C)nn2-c2ccccc2)c(C)c1Br | Non-Toxic | 20 - 30% | 10 - 20% | Dose-dependent effect | – | – | – | – | – | – | – | – | – | – | – | –
5 | Cc1nc2c(c(C)nn2-c2ccccc2)c(C)c1-c1ccccc1 | Non-Toxic | 20 - 30% | 10 - 20% | Dose-dependent effect | – | – | – | – | – | – | – | – | – | – | – | –
6 | CCOC(=O)c1ccc(-c2c(C)nc3c(c(C)nn3-c3ccccc3)c2C)cc1 | Non-Toxic | 20 - 30% | 10 - 20% | Dose-dependent effect | – | – | – | – | – | – | – | – | – | – | – | –
7 | Cc1nc2c(c(C)nn2-c2ccccc2)c(C)c1-c1cccc(C#N)c1 | Non-Toxic | 20 - 30% | 10 - 20% | Dose-dependent effect | – | – | – | – | – | – | – | – | – | – | – | –
8 | Cc1ccc(-c2c(C)nc3c(c(C)nn3-c3ccccc3)c2C)cc1 | Non-Toxic | 20 - 30% | 10 - 20% | Dose-dependent effect | – | – | 3.62 | 1.11 | 0.49 - 1.03 | Active | Dose-dependent effect | Active | Dose-dependent effect | inactive | Active | –
9 | Cc1ccccc1-c1c(C)nc2c(c(C)nn2-c2ccccc2)c1C | Non-Toxic | 20 - 30% | 10 - 20% | Dose-dependent effect | – | – | – | – | – | – | – | – | – | – | – | –
10 | Cc1nc2c(c(C)nn2-c2ccccc2)c(C)c1-c1ccc(C=O)cc1 | Non-Toxic | 20 - 30% | 10 - 20% | Dose-dependent effect | – | – | 2.63 | 0.86 | 0.49 - 1.03 | Active | Dose-dependent effect | Active | Dose-dependent effect | inactive | Active | –
11 | Cc1nc2c(c(C)nn2-c2ccccc2)c(C)c1-c1ccc([N+](=O)[O-])cc1 | Non-Toxic | 20 - 30% | 10 - 20% | Dose-dependent effect | – | – | 3.22 | 0.75 | 0.49 - 1.03 | Active | Dose-dependent effect | Active | Dose-dependent effect | inactive | inactive | –
12 | Cc1nc2c(c(C)nn2-c2ccccc2)c(C)c1-c1ccc(N(C)C)cc1 | Non-Toxic | 20 - 30% | 10 - 20% | Dose-dependent effect | – | – | – | – | – | – | – | – | – | – | – | –
13 | Cc1nc2c(c(C)nn2-c2ccccc2)c(C)c1-c1ccc(C(F)(F)F)cc1 | Non-Toxic | 20 - 30% | 10 - 20% | Dose-dependent effect | – | – | 0.85 | 0.85 | 0.49 - 1.03 | Active | Dose-dependent effect | Active | Dose-dependent effect | inactive | inactive | 0.28
14 | COc1ccc(-c2c(C)nc3c(c(C)nn3-c3ccccc3)c2C)cc1 | Non-Toxic | 20 - 30% | 10 - 20% | Dose-dependent effect | – | – | – | – | – | – | – | – | – | – | – | –
15 | Cc1nc2c(c(C)nn2-c2ccccc2)c(C)c1-c1ccc(Cl)cc1 | Non-Toxic | – | – | Dose-dependent effect | 10 - 20% | 20 - 30% | 0.39 | 0.78 | 0.49 - 1.03 | Active | Dose-dependent effect | Active | Dose-dependent effect | inactive | – | –
